From PubChem BioAssay
HSF1 inhib – HSF1 inhibition; NIH3T3-HGL HSE-luciferase, MG132-induced, luminescence 8 h; hits give low values; 0.77% of 300,000 active; activity change, negative = inhibition, % at 7.5 µM (by protocol); AID 2098;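 active = more than half of replicate wells show activity change below -50%, luminescence cut by over half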;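 also: luciferase reports HSF-1 transcriptional activity via heat shock element; 0% = median of DMSO wells and -100% = zero luminescence signal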
697 NFkB inh – inhibitors of the PMA/ionomycin-induced NF-kB reporter in 697 B cells. AID 435022. 697 B-cell NF-kB luciferase reporter, 16 h. inhibition, % at 4 µM. 0.33% of 330,000 active; in the data active = inhibition above about 35%
Jurkat NFkB inh – lowers PMA/ionomycin-induced NF-kB signal in Jurkat cells | inhibition, % at 4 µM | PMA/ionomycin-induced NF-kB luciferase reporter, luminescence | 0.53% of 330,000 active | AID 435003; in the data active = inhibition above about 50%
HSF-1 act – increases HSF-1 driven luciferase reporter signal; activation, % at 9 µM; 1.7% of 300,000 active; NIH3T3-HGL HSF-1 luciferase reporter, MG132, 8 h; 100% = twice DMSO control signal;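 active = mean replicate activation of at least 50% with a set share of replicates each reaching 50%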;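 also: 0% = median of the neutral control wells and 100% = twice that signal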
GPR7 antag – antagonists of human GPR7 (neuropeptides B/W receptor 1); 1.1% of 290,000 active; P48145; inhibition, % at 4.4 µM; GPR7-expressing cells, fluorescence antagonist assay; AID 1861; in the data active = inhibition above about 16%, passing the limit was not always enough;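 also: cells stimulated with the agonist NPW; 0% = agonist with vehicle and 100% = vehicle without agonist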
Target sequence (P48145 whole entry, looked up): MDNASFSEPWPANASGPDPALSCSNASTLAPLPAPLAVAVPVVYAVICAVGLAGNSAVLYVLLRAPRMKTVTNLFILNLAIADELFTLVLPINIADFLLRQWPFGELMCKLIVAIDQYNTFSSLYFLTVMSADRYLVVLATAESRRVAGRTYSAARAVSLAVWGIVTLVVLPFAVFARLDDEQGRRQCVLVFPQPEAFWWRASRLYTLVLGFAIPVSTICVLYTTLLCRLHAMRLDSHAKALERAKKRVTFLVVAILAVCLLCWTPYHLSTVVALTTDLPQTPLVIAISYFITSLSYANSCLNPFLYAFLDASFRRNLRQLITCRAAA
T cruzi inh – T. cruzi replication inhibition. T. cruzi beta-gal in NIH3T3, luminescence, 90 h. inhibition, % (concentration not given with the values). 1.4% of 300,000 active;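 active = mean inhibition across valid replicates above about 55%, limit read from the data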;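 also: signal also drops with host cell toxicity which is not excluded here; 0% = plate median of DMSO wells and 100% = zero luminescence signal; higher percent means less beta-gal luminescence so fewer parasites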
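compound dosing = single 50 nL compound addition per well in DMSO | material = NIH/3T3 host cells with β-galactosidase reporter T. cruzi | input = 5,000 host fibroblasts per well | timing = ≥90 h infection period, 3 h prior cell attachment | read-out basis = percent inhibition of parasite-derived β-gal signal | detection = GalScreen β-gal luminescence, detergent lysis, 60 min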
GPR7 antag conf – human GPR7 antagonism, confirmation assay | shares compounds with GPR7 antag | GPR7-expressing cells, calcium fluorescence antagonist mode | inhibition, % at 4.4 µM | 52% of 2,400 active; in the data active = inhibition above about 24%;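 also: stimulated with the GPR7 agonist NPW; 0% = agonist plus vehicle and 100% = vehicle alone without agonist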
MCHR1 antag – MCHR1 (human) antagonism in GPR7 counter-screen; shares compounds with GPR7 antag; MCHR1-expressing cells, fluorescence antagonist assay; inhibition, % at 4.4 µM; 62% of 2,400 active; AID 2148; in the data active = inhibition above about 22%;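 also: 0% = vehicle with agonist and 100% = vehicle without agonist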
Numbers without * were called inactive; ? = inconclusive; . = no result given. This is a sample that favours compounds with a hit; in the whole collection about 4.8% have one here.

SMILES | HSF1 inhib | 697 NFkB inh | Jurkat NFkB inh | HSF-1 act | GPR7 antag | T cruzi inh | GPR7 antag conf | MCHR1 antag
CCOC(=O)c1c(C)[nH]c(C(=O)OCC(=O)NCc2ccccc2)c1C | . | 5 | -4 | . | . | . | . | .
CCOc1ccc(N/C(N)=N/c2nc(C)cc(C)n2)cc1 | 0 | 2 | 7 | 13 | 99* | 8 | 94* | 97*
O=C(COc1ccc(Cl)cc1Cl)NCc1ccco1 | . | 26 | -18 | . | 4 | -11 | . | .
O=C(Nc1ccc(Br)cc1)Nc1ccccc1Cl | 25 | -92 | -31 | 58* | 73* | 5 | 79* | 63*
COc1ccc(C2CC(c3cccs3)=NN2C(=O)CSc2nc3ccccc3s2)cc1 (stereo not drawn) | 0 | -7 | -10 | 34 | -9 | 33 | . | .
O=C(NC1CC1)c1cccc(S(=O)(=O)N2CCOCC2)c1 | . | 5 | 9 | . | . | . | . | .
CCOc1ccc(NC(=O)Cn2cc(C(=O)C3CC3)c3ccccc32)cc1 | 2 | 17 | 8 | 9 | -7 | -6 | . | .
COc1ccc(CCn2c(SCCN3CCCCC3)nc3ccccc3c2=O)cc1OC | -4 | -25 | -2 | -3 | 36* | 67* | 30* | 35*
O=C(OCC(=O)N1CCc2ccccc21)c1n[nH]c(=O)c2ccccc12 | . | 13 | 4 | . | . | . | . | .
c1ccc(Nc2ccccc2Nc2ccccn2)nc1 | 10 | 4 | -7 | 37 | 53* | 8 | -4 | -6
CC(C)CCNC(=O)C(c1ccco1)N(Cc1cccs1)C(=O)Cn1nnc2ccccc21 (stereo not drawn) | 1 | . | . | 14 | 33* | 10 | 11 | 10
O=C(CSc1nnc(-c2ccc(Cl)cc2)n1Cc1ccco1)NCc1ccc2c(c1)OCO2 | 10 | 2 | 14 | 48 | 34* | 32 | 32* | 24*
Cn1c(=O)cc(OCC(=O)NC2CCCCC2)c2ccccc21 | 0 | -5 | -12 | 2 | -4 | 11 | . | .
O=C(Nc1cccc([N+](=O)[O-])c1)Nc1ccc2c(c1)OCCO2 | 41 | -103 | -111 | ? | -10 | 16 | . | .
COc1cccc(NC(=O)c2ccccc2F)c1 | . | -111 | -103 | . | . | . | . | .
N#C/C(=C\c1ccc(OCc2ccc(F)cc2)cc1)C(=O)Nc1cccc(C(=O)O)c1 | 35 | 15 | -73 | 26 | -8 | -5 | . | .
Cc1cccc(N2C(=O)c3cccc4c(N(C)CCO)ccc(c34)C2=O)c1 | -3 | -24 | 12 | 20 | 25* | 17 | 34* | 53*
O=C(c1cc([N+](=O)[O-])ccc1Cl)N1CCN(Cc2ccc3c(c2)OCO3)CC1 | -6 | 6 | 6 | -9 | -4 | -3 | . | .
COc1ccc(SCC(=O)c2cc(C)c(OC(=S)N(C)C)c(C)c2)cc1 | 5 | -50 | -29 | 4 | -1 | 11 | . | .
COCCN1CC(CNC(=O)c2cc(COc3ccccc3SC)on2)CC1=O (stereo not drawn) | -2 | -13 | -18 | 29 | -18 | -7 | . | .
CCCCn1c(N)c(N(CC(C)C)C(=O)c2ccc(COc3ccccc3)o2)c(=O)[nH]c1=O | -2 | 21 | -3 | -1 | 26* | 12 | 32* | 21
C[C@@H](C(=O)Nc1nc(-c2ccccn2)cs1)N1C(=O)C2CCCCC2C1=O (stereo partly drawn) | 4 | -20 | -2 | -9 | 4 | -1 | . | .
CCC(Cc1ccccc1)NC(=O)c1cc(S(=O)(=O)N2CCCCC2)c[nH]1 (stereo not drawn) | 4 | 7 | 12 | -2 | -1 | -3 | . | .
O=C(Nc1ccccc1)Nc1ccc(Cl)c([N+](=O)[O-])c1 | -4 | -23 | -12 | 7 | 26* | 35 | 58* | 65*
O=[N+]([O-])c1ccc(NC(=S)NCCc2ccccc2)cc1 | 5 | -1 | 5 | 21 | 47* | 21 | 61* | 59*
SMILES | HSF1 inhib | 697 NFkB inh | Jurkat NFkB inh | HSF-1 act | GPR7 antag | T cruzi inh | GPR7 antag conf | MCHR1 antag
CCOc1ccc(-n2c(-c3ccc(Br)cc3)c[n+]3c2CCCCC3)cc1 | -2 | -1 | 30 | 16 | 29* | 83* | 39* | 36*
CC1CN(C(=O)CCC(=O)NCc2ccc(F)cc2)c2ccccc2S1 (stereo not drawn) | -3 | -18 | -8 | 4 | 28* | 1 | -5 | 11
Cn1c(=O)oc2cc(S(=O)(=O)N3CCN(c4ccccc4)CC3)ccc21 | 0 | -14 | 13 | 0 | -17 | 6 | . | .
COc1ccc(C(=O)NCc2nnc(SCC(=O)Nc3cc(Cl)ccc3OC)o2)cc1 | 3 | -21 | -2 | 20 | 40* | -28 | 10 | 15
CCCCNC(=O)c1cc2c(=O)n(CC)c3ccccc3c2s1 | -4 | 24 | 7 | -8 | -10 | 1 | . | .
CN1CCN(C(=O)CCCOc2cc(=O)n(C)c3ccccc23)CC1 | 3 | 28 | -6 | 18 | -11 | 3 | . | .
CCCCOc1ccc(C(=O)Oc2ccc(C)nc2)cc1 | 4 | 23 | 1 | -12 | 7 | -16 | . | .
CN(C)CCNC(=O)c1ccc(COc2ccc(Cl)cc2Cl)cc1 | 8 | -13 | -25 | 3 | 30* | 48 | 40* | 52*
O=C(N/N=C/c1cccs1)C(=O)Nc1cccc(Cl)c1 | 12 | -14 | -7 | -6 | 19 | 6 | . | .
CCS(=O)(=O)N1CCC(C(=O)NCc2cc(OC)ccc2OC)CC1 | -4 | -1 | -4 | -4 | -2 | -16 | . | .
COc1ccc2[nH]c3c4c(ccc3c2c1)C(=O)C=CC4=O | . | -71 | 45 | . | 23* | . | 62* | 80*
Nc1cc(=O)[nH]n1C1CCCC1 | 11 | -2 | 14 | 0 | -7 | -25 | . | .
Cn1cccc1C(=O)N/N=C/c1c(Cl)cccc1Cl | 27 | -78 | -46 | 31 | -9 | -11 | . | .
Cc1ccc(CN2CCC(Oc3cccc(C(=O)N(C)CCN(C)C)c3)CC2)cc1C | 0 | -14 | -10 | -9 | 14 | 57* | . | .
O=C(NC1CC1)c1cc(-c2ccc(Br)cc2)nc2ccccc12 | . | 24 | 15 | . | . | . | . | .
COc1ccccc1CNCC(c1ccccc1)c1ccccc1 | 25 | -58 | -38 | 61* | 42* | 21 | 46* | 34*
N#Cc1nc(COc2ccc(F)cc2)oc1N1CCC(Cc2ccccc2)CC1 | 10 | 25 | 1 | 40 | 30* | 38 | 48* | 47*
CC1CN(c2oc(COc3ccc(Cl)cc3Cl)nc2C#N)CC(C)O1 (stereo not drawn) | 20 | -17 | 9 | 38 | 40* | 21 | 24* | 28*
